≈ marks a conversion by molar mass, not a printed value. Calls of active or inactive are those of the source.
How the values were obtained:
Mus musculus [1] = assay: Toxicity in PS mouse allografted with mouse P388 cells assessed as change in body weight at 1.6 ug/kg relative to control; format: organism-based; conditions: in vivo, 0.0016 mg/kg
Outline: (§1)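 P388 (PS) leukemia in mice, 6 mice per dose group. Weight change is the difference in grams between treated and control animals. Survivors are recorded on toxicity day, normally 4 days after the first injection.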

Mus musculus [2] = assay: Toxicity in PS mouse allografted with mouse P388 cells assessed as survival at 3.1 ug/kg after 4 days; format: organism-based; conditions: in vivo, 0.0031 mg/kg, 96 h
Outline: (§2)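 PS (P388) leukemic mice, six started per dose group. Toxicity scored as survivors on the toxicity day over the number of mice started. The toxicity day is normally 4 days after the first injection.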

Tubulin (Homo sapiens) = Tubulin (Homo sapiens) (UniProt P68371+Q9H4B7+P0DPH7+P68366+Q13509+Q71U36+P04350+Q3ZCM7+P07437+P68363+Q9BQE3+Q6PEY2+Q13885+Q9BVA1+Q9BUF5); assay: Inhibition of brain tubulin polymerization (unknown origin) at 37 degC by spectrophotometry
P388 [3] = assay: Antitumor activity against mouse P388 cells allografted in PS mouse assessed as median survival time at 100 ug/kg relative to control; format: functional
Outline: (§3)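 P388 leukemia (PS) in mice, six mice started per dose group. Read-out is T/C: median survival time of the treated group divided by that of the untreated control group, expressed as a percent. The NIH protocol counts a compound as active when T/C > 125%.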

P388 [4] = assay: Antitumor activity against mouse P388 cells allografted in PS mouse assessed as median survival time at 6.2 ug/kg relative to control; format: functional; outline: as §3
P388 [5] = assay: Antitumor activity against mouse P388 cells allografted in PS mouse assessed as median survival time at 25 ug/kg relative to control; format: functional; outline: as §3
Mus musculus [6] = assay: Toxicity in PS mouse allografted with mouse P388 cells assessed as change in body weight at 200 ug/kg relative to control; format: organism-based; conditions: in vivo, 0.2 mg/kg; outline: as §1
P388 [7] = assay: Antitumor activity against mouse P388 cells allografted in PS mouse assessed as median survival time at 12.5 ug/kg relative to control; format: functional; outline: as §3
Mus musculus [8] = assay: Toxicity in PS mouse allografted with mouse P388 cells assessed as change in body weight at 12.5 ug/kg relative to control; format: organism-based; conditions: in vivo, 0.0125 mg/kg; outline: as §1
KB = assay: Cytotoxicity against human KB cells; format: functional; conditions: read-out: ED50 (the source's name)
P388 [9] = assay: Antitumor activity against mouse P388 cells allografted in PS mouse assessed as median survival time at 200 ug/kg relative to control; format: functional; outline: as §3
Mus musculus [10] = assay: Toxicity in PS mouse allografted with mouse P388 cells assessed as change in body weight at 3.1 ug/kg relative to control; format: organism-based; conditions: in vivo, 0.0031 mg/kg; outline: as §1
Mus musculus [11] = assay: Toxicity in PS mouse allografted with mouse P388 cells assessed as survival at 6.2 ug/kg after 4 days; format: organism-based; conditions: in vivo, 0.0062 mg/kg, 96 h; outline: as §2
Mus musculus [12] = assay: Toxicity in PS mouse allografted with mouse P388 cells assessed as change in body weight at 100 ug/kg relative to control; format: organism-based; conditions: in vivo, 0.1 mg/kg; outline: as §1
P388 [13] = assay: Antitumor activity against mouse P388 cells allografted in PS mouse assessed as median survival time at 3.1 ug/kg relative to control; format: functional; outline: as §3
Mus musculus [14] = assay: Toxicity in PS mouse allografted with mouse P388 cells assessed as change in body weight at 50 ug/kg relative to control; format: organism-based; conditions: in vivo, 0.05 mg/kg; outline: as §1
Mus musculus [15] = assay: Toxicity in PS mouse allografted with mouse P388 cells assessed as survival at 25 ug/kg after 4 days; format: organism-based; conditions: in vivo, 0.025 mg/kg, 96 h; outline: as §2
Mus musculus [16] = assay: Toxicity in PS mouse allografted with mouse P388 cells assessed as survival at 100 ug/kg after 4 days; format: organism-based; conditions: in vivo, 0.1 mg/kg, 96 h; outline: as §2
Mus musculus [17] = assay: Toxicity in PS mouse allografted with mouse P388 cells assessed as survival at 12.5 ug/kg after 4 days; format: organism-based; conditions: in vivo, 0.0125 mg/kg, 96 h; outline: as §2
P388 [18] = assay: Antitumor activity against mouse P388 cells allografted in PS mouse assessed as median survival time at 400 ug/kg relative to control; format: functional; outline: as §3
Mus musculus [19] = assay: Toxicity in PS mouse allografted with mouse P388 cells assessed as survival at 400 ug/kg after 4 days; format: organism-based; conditions: in vivo, 0.4 mg/kg, 96 h; outline: as §2
P388 [20] = assay: Antitumor activity against mouse P388 cells allografted in PS mouse assessed as median survival time at 50 ug/kg relative to control; format: functional; outline: as §3
P388 [21] = assay: Antitumor activity against mouse P388 cells allografted in PS mouse assessed as median survival time at 1.6 ug/kg relative to control; format: functional; outline: as §3
Paracentrotus lividus = assay: Antimitotic activity against sea urchin eggs assessed as drug level causing inhibition of mitosis; format: functional; conditions: Egg
Mus musculus [22] = assay: Toxicity in PS mouse allografted with mouse P388 cells assessed as change in body weight at 25 ug/kg relative to control; format: organism-based; conditions: in vivo, 0.025 mg/kg; outline: as §1
Mus musculus [23] = assay: Toxicity in PS mouse allografted with mouse P388 cells assessed as survival at 1.6 ug/kg after 4 days; format: organism-based; conditions: in vivo, 0.0016 mg/kg, 96 h; outline: as §2
Mus musculus [24] = assay: Toxicity in PS mouse allografted with mouse P388 cells assessed as survival at 50 ug/kg after 4 days; format: organism-based; conditions: in vivo, 0.05 mg/kg, 96 h; outline: as §2
Mus musculus [25] = assay: Toxicity in PS mouse allografted with mouse P388 cells assessed as survival at 200 ug/kg after 4 days; format: organism-based; conditions: in vivo, 0.2 mg/kg, 96 h; outline: as §2
Mus musculus [26] = assay: Toxicity in PS mouse allografted with mouse P388 cells assessed as change in body weight at 6.2 ug/kg relative to control; format: organism-based; conditions: in vivo, 0.0062 mg/kg; outline: as §1
Mus musculus [27] = assay: Toxicity in PS mouse allografted with mouse P388 cells assessed as change in body weight at 400 ug/kg relative to control; format: organism-based; conditions: in vivo, 0.4 mg/kg; outline: as §1

Row | SMILES | Activity (Mus musculus [2]) | inhibition (Tubulin (Homo sapiens)) | T/C (P388 [3]) [%] | T/C (P388 [4]) [%] | T/C (P388 [5]) [%] | Activity (Mus musculus [6]) [g] | T/C (P388 [7]) [%] | Activity (Mus musculus [8]) [g] | EC50 (KB) [µg/mL] | T/C (P388 [9]) [%] | Activity (Mus musculus [10]) [g] | Activity (Mus musculus [11]) | Activity (Mus musculus [12]) [g] | T/C (P388 [13]) [%] | Activity (Mus musculus [14]) [g] | Activity (Mus musculus [15]) | Activity (Mus musculus [16]) | Activity (Mus musculus [17]) | T/C (P388 [18]) [%] | Activity (Mus musculus [19]) | further results
1 | CCO[C@]12C[C@H](OC(=O)N1)[C@@H](C)[C@@H]1O[C@@]1(C)[C@@H](OC(=O)[C@H](C)N(C)C(C)=O)CC(=O)N(C)c1cc(cc(OC)c1Cl)C/C(C)=C/C=C/[C@H]2OC | Non-toxic | Active | 105 | 99 | 116 | 0.3 | 101 | -0.3 | 0.011 (≈ 0.0153 µM) | 98 | -0.7 | Non-toxic | -2 | 99 | -0.8 | Non-toxic | Non-toxic | Non-toxic | 100 | Non-toxic | Activity (Mus musculus [1]): -0.1 g; T/C (P388 [20]): 98%; T/C (P388 [21]): 99%; Activity (Paracentrotus lividus): 1 ×10⁻⁷ mol/L; Activity (Mus musculus [22]): -0.3 g; Activity (Mus musculus [23]): Non-toxic; Activity (Mus musculus [24]): Non-toxic; Activity (Mus musculus [25]): Non-toxic; Activity (Mus musculus [26]): -1.3 g; Activity (Mus musculus [27]): -0.6 g
2 | CCCS[C@]12C[C@H](OC(=O)N1)[C@@H](C)[C@@H]1O[C@@]1(C)[C@@H](OC(=O)[C@H](C)N(C)C(=O)C(C)C)CC(=O)N(C)c1cc(cc(OC)c1Cl)C/C(C)=C/C=C/[C@H]2OC | Non-toxic | Active | 127 | <80 | 101 | -2.4 | 95 | 0.6 | 0.00031 (≈ 0.000398 µM) | 151 | 0.6 | Non-toxic | -1.6 | 97 | 0.4 | Non-toxic | Non-toxic | Non-toxic | 151 | Non-toxic | Activity (Mus musculus [1]): 0.8 g; T/C (P388 [20]): 118%; T/C (P388 [21]): 100%; Activity (Paracentrotus lividus): 1 ×10⁻⁸ mol/L; Activity (Mus musculus [22]): 0.7 g; Activity (Mus musculus [23]): Non-toxic; Activity (Mus musculus [24]): Non-toxic; Activity (Mus musculus [25]): Non-toxic; Activity (Mus musculus [26]): -0.1 g; Activity (Mus musculus [27]): 0.6 g
3 | COc1cc2cc(c1Cl)N(C)C(=O)CC(O)C1(C)OC1C(C)C1CC(O)(NC(=O)O1)C(OC)/C=C/C=C(\C)C2 (configuration not stated) [MAYTANSINOL] | Non-toxic | Active | 105 | 102 | 94 | -1.8 | 102 | 1.5 | 0.19 (≈ 0.336 µM) | 112 | 0.9 | Non-toxic | 1.2 | 102 | -0.4 | Non-toxic | Non-toxic | Non-toxic | 102 | Non-toxic | T/C (P388 [20]): 112%; Activity (Paracentrotus lividus): 1 ×10⁻⁵ mol/L; Activity (Mus musculus [22]): 0.5 g; Activity (Mus musculus [24]): Non-toxic; Activity (Mus musculus [25]): Non-toxic; Activity (Mus musculus [26]): 0.5 g; Activity (Mus musculus [27]): -2.6 g

Source: ChEMBL document CHEMBL3244382, “Structural requirements for antileukemic activity among the naturally occurring and semisynthetic maytansinoids” (J Med Chem, 1978)
